# Results from ChEMBL document CHEMBL1156926, “CoMFA analysis of tgDHFR and rlDHFR based on antifolates with 6-5 fused ring system using the all-orientation search (AOS) routine and a modified cross-validated r(2)-guided region selection (q(2)-GRS) routine and its initial application” (Bioorg Med Chem, 2010).
# Activity calls are given as the source filed them. No cut-off for these calls is given here.
# Columns and labels:
# [1] = biological target: T1, Bifunctional dihydrofolate reductase-thymidylate synthase (Toxoplasma gondii, UniProt Q07422); experiment: Inhibition of Toxoplasma gondii DHFR by spectrophotometric assay
# T1 sequence (Q07422 whole entry): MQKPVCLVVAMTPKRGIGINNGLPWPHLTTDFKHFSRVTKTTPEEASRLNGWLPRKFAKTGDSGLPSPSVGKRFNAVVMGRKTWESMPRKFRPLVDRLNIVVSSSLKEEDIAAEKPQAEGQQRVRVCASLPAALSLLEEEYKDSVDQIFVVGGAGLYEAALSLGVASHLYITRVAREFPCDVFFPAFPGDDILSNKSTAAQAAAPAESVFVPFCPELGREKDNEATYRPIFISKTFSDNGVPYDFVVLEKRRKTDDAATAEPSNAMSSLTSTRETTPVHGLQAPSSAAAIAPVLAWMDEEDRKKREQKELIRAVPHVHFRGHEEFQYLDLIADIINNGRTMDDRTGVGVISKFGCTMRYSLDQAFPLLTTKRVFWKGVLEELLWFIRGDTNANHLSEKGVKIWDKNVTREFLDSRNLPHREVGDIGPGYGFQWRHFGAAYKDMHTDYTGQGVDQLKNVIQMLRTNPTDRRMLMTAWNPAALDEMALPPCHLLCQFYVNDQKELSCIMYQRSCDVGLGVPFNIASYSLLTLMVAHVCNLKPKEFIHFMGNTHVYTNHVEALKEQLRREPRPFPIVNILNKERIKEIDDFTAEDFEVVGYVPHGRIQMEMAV
# Dihydrofolate reductase [2] = biological target: T2, Dihydrofolate reductase (Rattus norvegicus, UniProt Q920D2); experiment: Inhibition of rat liver DHFR by spectrophotometric assay
# T2 sequence (Q920D2 whole entry): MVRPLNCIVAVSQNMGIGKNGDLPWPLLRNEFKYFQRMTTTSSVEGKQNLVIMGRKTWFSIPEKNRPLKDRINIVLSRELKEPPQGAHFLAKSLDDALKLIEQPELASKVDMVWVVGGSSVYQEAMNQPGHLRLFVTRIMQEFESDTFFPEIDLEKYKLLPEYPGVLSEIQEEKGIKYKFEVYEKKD
# Dihydrofolate reductase [3] = biological target: T2, Dihydrofolate reductase; experiment: Inhibition of rat liver DHFR using dihydrofolic acid substrate and NADPH cofactor by spectrophotometric assay
# [4] = biological target: T1, Bifunctional dihydrofolate reductase-thymidylate synthase; experiment: Inhibition of Toxoplasma gondii DHFR using dihydrofolic acid substrate and NADPH cofactor by spectrophotometric assay
# [5] = biological target: T3, Dihydrofolate reductase (Rattus norvegicus) (UniProt Q920D2); conditions: 24.6 uM
# T3 sequence (whole entry): T2 sequence (Q920D2 whole entry)
# Toxoplasma gondii [6] = conditions: RH, 50 mg/kg
# Toxoplasma gondii [7] = conditions: RH, 50 mg/kg; remark: listed apart in the source
# Toxoplasma gondii [8] = experiment: Antimicrobial activity against Toxoplasma gondii RH infected in BALB/c mouse assessed as mouse survival at 50 mg/kg, ip after 5 days; assay type: functional; conditions: route intraperitoneal
# Toxoplasma gondii [9] = experiment: Antimicrobial activity against Toxoplasma gondii RH infected in BALB/c mouse assessed as reduction of parasite level at 50 mg/kg, ip relative to untreated control; assay type: functional; conditions: route intraperitoneal
# In short: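 Female BALB/c mice (18-20 g) inoculated i.p. with 5 × 10³ cultured RH trophozoites. Treatment began 4 h after inoculation: 50 mg/kg/day i.p. (amount injected). Where folic acid was used, it was given in drinking water at 10 microgram/ml. Survival was recorded to day 5 and mice were harvested on day 6. Parasites in peritoneal exudate were counted per 1000x field (10 microliters spread over 1 cm²).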
Compound,IC50 [1] [µM],IC50 (Dihydrofolate reductase [2]) [µM],other results
Nc1nc(N)c2c(CSc3ccccc3Oc3ccccc3)coc2n1,38,18,–
Cc1c(Sc2cc(Cl)c(Cl)cc2Cl)[nH]c2nc(N)nc(N)c12,–,–,IC50 (Dihydrofolate reductase [3]): 3 µM; IC50 [4]: 212 nM
Cc1[nH]c2nc(N)nc(N)c2c1Sc1ccc(Cl)cc1,–,37.4,–
Nc1nc(N)c2c(CNc3cccc4cc5ccccc5cc34)coc2n1,–,> 51,–
Nc1nc(N)c2c(CNc3cccc4c3CCCC4)c[nH]c2n1,–,59.3,–
COc1cc(Sc2[nH]c3nc(N)nc(N)c3c2C)cc(OC)c1OC,–,–,IC50 (Dihydrofolate reductase [3]): > 24.6 µM; inhibition [5]: 12%
Nc1nc(N)c2c(CNc3ccc4c(c3)C(O)c3ccccc3-4)coc2n1 (stereo unspecified),63,> 13,–
Nc1nc(N)c2c(CCCc3ccc(OCc4ccccc4)cc3)c[nH]c2n1,1.6,0.66,–
Cc1cc(C)cc(Sc2[nH]c3nc(N)nc(N)c3c2C)c1,–,–,IC50 (Dihydrofolate reductase [3]): 7.6 µM
COc1ccc(OC)c(CCCc2c[nH]c3nc(N)nc(N)c23)c1,–,11.8,–
COc1ccc(OC)c(Sc2c(C)[nH]c3nc(N)nc(N)c23)c1,87,> 46,–
Nc1nc(N)c2c(CNc3ccc4c(c3)Cc3ccccc3-4)coc2n1,–,> 10,–
Cc1c(Sc2ccc3ccccc3c2)[nH]c2nc(N)nc(N)c12,–,–,IC50 (Dihydrofolate reductase [3]): 8.1 µM; IC50 [4]: 1600 nM
Nc1nc(N)c2c(CSc3ccc(-c4ccccc4)cc3)coc2n1,79,351,–
CCn1c2ccccc2c2cc(NCc3coc4nc(N)nc(N)c34)ccc21,4.5,12.6,–
Nc1nc(N)c2c(CSc3cccc4c3CCCC4)c[nH]c2n1,0.81,3,–
Cc1[nH]c2nc(N)nc(N)c2c1Sc1ccc(Cl)cc1Cl,28.2,34.6,–
Nc1nc(N)c2c(CSc3ccc(Oc4ccccc4)cc3)coc2n1,–,65,–

Compound,IC50 [1] [µM],IC50 (Dihydrofolate reductase [2]) [µM],other results
Nc1nc(N)c2c(CSc3cccc(Oc4ccccc4)c3)coc2n1,19,39,–
COc1ccc(OC)c(NCc2nc3c(N)nc(N)nc3[nH]2)c1,–,> 29,–
Nc1nc(N)c2c(CSc3ccc4c(c3)CCCC4)c[nH]c2n1,9.2,82.9,–
Nc1nc(N)c2c(CCCc3cc(Cl)ccc3Cl)c[nH]c2n1,–,4.8,–
Nc1nc(N)c2c(CSc3ccccc3-c3ccccc3)coc2n1,105,49,–
Cc1cccc(C)c1Sc1[nH]c2nc(N)nc(N)c2c1C [listing 1 of 2 here],–,–,inhibition (Toxoplasma gondii [6]): Active; inhibition (Toxoplasma gondii [7]): Active
Cc1[nH]c2nc(N)nc(N)c2c1Sc1cccc2c1CCCC2,–,40,–
CCn1c2ccccc2c2cc(N(C)Cc3coc4nc(N)nc(N)c34)ccc21,22.6,24.7,–
Nc1nc(N)c2c(CCCc3ccccc3)c[nH]c2n1,2.7,8.6,–
Cc1[nH]c2nc(N)nc(N)c2c1Sc1ccccc1,81,> 33,–
Nc1nc(N)c2c(CSc3cccc(-c4ccccc4)c3)coc2n1,23,31,–
Cc1cccc(C)c1Sc1[nH]c2nc(N)nc(N)c2c1C.Cl,–,–,Survival (Toxoplasma gondii [8]): 100%
Cc1[nH]c2nc(N)nc(N)c2c1Sc1cccc(Cl)c1,–,64,–
Nc1nc(N)c2c(CCCc3ccc4c(c3)CCCC4)c[nH]c2n1,–,1.09,–
COc1ccc(-c2nc3nc(N)nc(N)c3[nH]2)c([N+](=O)[O-])c1OC,–,> 25,–
COc1cc(CCCc2c[nH]c3nc(N)nc(N)c23)cc(OC)c1OC,–,4.8,–
Cc1cccc(C)c1Sc1[nH]c2nc(N)nc(N)c2c1C [listing 2 of 2 here],–,–,"IC50 (Dihydrofolate reductase [3]): 0.388 µM; fold change (FC) (Toxoplasma gondii [9]): >2; survival at 50 mg/kg (Toxoplasma gondii [8]; Toxoplasma gondii, RH, ip, 120 h): 100%"
